# Data reported in ChEMBL document CHEMBL4673285, “Design, Synthesis, and Biological Evaluation of Linear Aliphatic Amine-Linked Triaryl Derivatives as Potent Small-Molecule Inhibitors of the Programmed Cell Death-1/Programmed Cell Death-Ligand 1 Interaction with Promising Antitumor Effects In Vivo” (J Med Chem, 2020).
# Active and inactive are the calls of the source. No cut-off for these calls is given here.
# Columns and labels:
# [1] = tested on: RAW264.7; test: Cytotoxicity against mouse RAW264.7 cells assessed as reduction in cell viability at 3.125 to 100 uM incubated for 24 hrs by Cell-titer glo Luminescent assay; assay type: cell-based; settings: raw264.7, 24 h, dose 3.125-100 µM
# How it was run: (§1)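 Cells (Raji, RAW 264.7 or donor PBMCs) plated at 1 × 10⁴ per well in medium with 10% FBS. Treated for 24 h at 37 °C, 5% CO₂ with 100, 50, 25, 12.5, 6.25 or 3.125 μM compound, or buffer containing 0.2% DMSO. Viability read by CellTiter-Glo luminescence; killing rate = (1 − RLU compound/RLU control) × 100%; triplicate, mean ± SEM.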
# [2] = Cytotoxicity against human PBMC cells assessed as reduction in cell viability at 6.3 uM incubated for 24 hrs by Cell-titer glo Luminescent assay; assay type: cell-based; how it was run: as §1
# [3] = Cytotoxicity against human PBMC cells assessed as reduction in cell viability up to 100 uM incubated for 24 hrs by Cell-titer glo Luminescent assay; assay type: cell-based; how it was run: as §1
# [4] = molecular target: T1, Programmed cell death 1 ligand 1 (Homo sapiens, UniProt Q9NZQ7); test: Inhibition of human PD-L1 cocultured in PBMC cells assessed as inhibition of PD1/PDL1 interaction mediated increase in IFN-gamma secretion at 1 uM incubated for 72 hrs by ELISA relative to control; assay type: cell-based
# T1 sequence (Q9NZQ7 whole entry): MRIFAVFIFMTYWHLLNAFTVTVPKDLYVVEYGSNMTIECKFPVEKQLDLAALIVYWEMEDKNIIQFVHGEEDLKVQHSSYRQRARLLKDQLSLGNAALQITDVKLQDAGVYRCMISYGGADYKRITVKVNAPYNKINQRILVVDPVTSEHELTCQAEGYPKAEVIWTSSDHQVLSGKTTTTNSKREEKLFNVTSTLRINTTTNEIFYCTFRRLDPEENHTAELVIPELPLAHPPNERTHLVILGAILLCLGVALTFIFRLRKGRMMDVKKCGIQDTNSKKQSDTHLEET
# How it was run: (§2)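 Healthy-donor PBMCs, 1 × 10⁵ per well in RPMI 1640 with 10% FBS, stimulated with anti-CD3/anti-CD28 (1:1, 0.8 μg/mL final) plus PD-L1/Fc at 10 μg/mL final. Compound added at 0.1 or 1 μM final and cocultured 72 h at 37 °C, 5% CO₂. Supernatant IFN-γ measured by ELISA; quadruplicate, mean ± SEM.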
# [5] = molecular target: T1, Programmed cell death 1 ligand 1; test: Inhibition of human PD-L1 cocultured in PBMC cells assessed as inhibition of PD1/PDL1 interaction mediated increase in IFN-gamma secretion at 0.1 uM incubated for 72 hrs by ELISA; assay type: cell-based; how it was run: as §2
# [6] = molecular target: T1, Programmed cell death 1 ligand 1; test: Binding affinity to human PD-L1 expressed in CHOK1 cells assessed as inhibition of PD1/PDL1 protein-protein interaction at 500 nM incubated for 30 mins by flow cytometry analysis relative to control; assay type: cell-based; settings: CHO-K1
# How it was run: (§3)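 CHO-K1-hPD-L1 cells, 5 × 10⁵ per tube in PBS with 2% FBS, incubated with hPD-1/Fc (10 μg/mL final) at 4 °C for 30 min. Compound added at 500 nM final and incubated a further 30 min at 4 °C, then stained with APC anti-human IgG Fc. Percentage of hPD-1-bound cells read by flow cytometry. Blocking efficacy calculated against a no-inhibitor positive control and parental CHO-K1 negative control.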
# [7] = molecular target: T1, Programmed cell death 1 ligand 1; test: Binding affinity to human PD-L1 expressed in CHOK1 cells assessed as inhibition of PD1/PDL1 protein-protein interaction at 500 nM incubated for 30 mins by flow cytometry analysis; assay type: cell-based; settings: CHO-K1; how it was run: as §3
# [8] = molecular target: T1, Programmed cell death 1 ligand 1; test: Binding affinity to biotinylated human AVI-PD-L1 by biolayer interferometry
# How it was run: (§4)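 Biotinylated human PD-L1/AVI at 10 μg/mL loaded on streptavidin biosensors for 300 s, then baselined. Association with compound at 20 to 0.3125 nM plus 0 nM for 180 s, then dissociation in buffer for 300 s. Data globally fitted to a 1:1 model to give ka and kdis; apparent affinity taken as their ratio.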
# [9] = molecular target: T1, Programmed cell death 1 ligand 1; test: Binding affinity to biotinylated human AVI-PD-L1 assessed as association constant by biolayer interferometry; how it was run: as §4
# [10] = molecular target: T1, Programmed cell death 1 ligand 1; test: Binding affinity to biotinylated human AVI-PD-L1 assessed as dissociation rate constant by biolayer interferometry
# [11] = molecular target: Programmed cell death protein 1/Programmed cell death 1 ligand 1 (Homo sapiens, UniProt Q9NZQ7); test: Inhibition of PD1-Tag2/PD-L1-Tag1 (unknown origin) protein-protein interaction preincubated for 15 mins followed by addition of anti-Tag1-Eu3+ and anti-Tag2-XL665 measured after 2.5 hrs by HTRF assay; assay type: protein-complex assay
# Programmed cell death protein 1/Programmed cell death 1 ligand 1, sequence (Q15116 whole entry): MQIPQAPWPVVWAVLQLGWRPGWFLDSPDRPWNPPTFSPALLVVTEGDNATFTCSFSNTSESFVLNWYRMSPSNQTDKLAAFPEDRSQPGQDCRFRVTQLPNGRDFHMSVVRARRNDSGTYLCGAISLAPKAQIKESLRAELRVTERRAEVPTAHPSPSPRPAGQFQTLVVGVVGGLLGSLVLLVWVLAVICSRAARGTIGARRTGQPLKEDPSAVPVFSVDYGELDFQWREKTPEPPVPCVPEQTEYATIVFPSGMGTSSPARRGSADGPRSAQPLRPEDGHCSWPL
# Programmed cell death protein 1/Programmed cell death 1 ligand 1, sequence (Q9NZQ7 whole entry): as the sequence (Q9NZQ7 whole entry) above
# How it was run: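 Commercial HTRF kit. Compound incubated with PD-L1-Tag1 and PD1-Tag2 at rt for 15 min, then anti-Tag1-Eu³⁺/anti-Tag2-XL665 conjugate mix added and incubated 2.5 h at rt.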
# [12] = tested on: Raji; test: Cytotoxicity against human Raji cells assessed as reduction in cell viability at 100 uM incubated for 24 hrs by Cell-titer glo Luminescent assay; assay type: cell-based; how it was run: as §1
# [13] = molecular target: T1, Programmed cell death 1 ligand 1; test: Inhibition of human PD-L1 cocultured in PBMC cells assessed as inhibition of PD1/PDL1 interaction mediated increase in IFN-gamma secretion at 1 uM incubated for 72 hrs by ELISA; assay type: cell-based; how it was run: as §2
# [14] = molecular target: T2, Lymphocyte activation gene 3 protein (Homo sapiens) (UniProt P18627); test: Binding affinity to human Fc-tagged LAG3 at 500 nM measured after 600 sec by biolayer interferometry
# T2 sequence (whole entry): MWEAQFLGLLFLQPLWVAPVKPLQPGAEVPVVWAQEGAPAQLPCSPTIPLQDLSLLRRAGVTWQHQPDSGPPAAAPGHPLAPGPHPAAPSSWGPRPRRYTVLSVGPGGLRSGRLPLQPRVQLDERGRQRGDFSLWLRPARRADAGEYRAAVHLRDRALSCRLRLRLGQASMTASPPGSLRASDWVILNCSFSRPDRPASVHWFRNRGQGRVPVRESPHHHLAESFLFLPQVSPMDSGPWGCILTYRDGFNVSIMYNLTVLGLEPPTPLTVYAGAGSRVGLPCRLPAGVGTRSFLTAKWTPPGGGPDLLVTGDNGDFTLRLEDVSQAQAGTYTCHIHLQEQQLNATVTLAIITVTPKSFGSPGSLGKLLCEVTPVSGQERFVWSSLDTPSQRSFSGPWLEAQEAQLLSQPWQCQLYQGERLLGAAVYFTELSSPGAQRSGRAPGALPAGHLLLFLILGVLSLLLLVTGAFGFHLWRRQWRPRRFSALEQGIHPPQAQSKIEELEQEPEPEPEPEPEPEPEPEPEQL
# [15] = molecular target: CD27 antigen (Homo sapiens) (UniProt P26842); test: Binding affinity to human Fc-tagged CD27 at 500 nM measured after 600 sec by biolayer interferometry
# CD27 antigen (Homo sapiens), sequence (P26842 whole entry): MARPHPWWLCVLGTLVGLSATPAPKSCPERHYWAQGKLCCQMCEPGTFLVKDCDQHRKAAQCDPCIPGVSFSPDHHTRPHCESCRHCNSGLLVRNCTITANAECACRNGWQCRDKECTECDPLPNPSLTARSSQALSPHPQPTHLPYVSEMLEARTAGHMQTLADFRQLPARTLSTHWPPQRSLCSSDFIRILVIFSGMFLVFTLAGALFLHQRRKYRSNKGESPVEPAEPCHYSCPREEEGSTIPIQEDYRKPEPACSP
# [16] = molecular target: Hepatitis A virus cellular receptor 2 (Homo sapiens) (UniProt Q8TDQ0); test: Binding affinity to human Fc-tagged TIM3 at 500 nM measured after 600 sec by biolayer interferometry
# Hepatitis A virus cellular receptor 2 (Homo sapiens), sequence (Q8TDQ0 whole entry): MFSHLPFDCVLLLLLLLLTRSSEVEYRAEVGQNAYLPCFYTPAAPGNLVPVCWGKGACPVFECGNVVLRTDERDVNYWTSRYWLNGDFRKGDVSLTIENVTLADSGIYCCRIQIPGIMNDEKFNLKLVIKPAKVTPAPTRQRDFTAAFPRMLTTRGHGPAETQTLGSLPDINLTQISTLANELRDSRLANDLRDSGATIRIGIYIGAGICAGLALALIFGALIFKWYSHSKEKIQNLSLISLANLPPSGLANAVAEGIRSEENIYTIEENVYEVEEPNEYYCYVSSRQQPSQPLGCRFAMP
# [17] = molecular target: Leukocyte surface antigen CD47 (Homo sapiens) (UniProt Q08722); test: Binding affinity to human Fc-tagged CD47 at 500 nM measured after 600 sec by biolayer interferometry
# Leukocyte surface antigen CD47 (Homo sapiens), sequence (Q08722 whole entry): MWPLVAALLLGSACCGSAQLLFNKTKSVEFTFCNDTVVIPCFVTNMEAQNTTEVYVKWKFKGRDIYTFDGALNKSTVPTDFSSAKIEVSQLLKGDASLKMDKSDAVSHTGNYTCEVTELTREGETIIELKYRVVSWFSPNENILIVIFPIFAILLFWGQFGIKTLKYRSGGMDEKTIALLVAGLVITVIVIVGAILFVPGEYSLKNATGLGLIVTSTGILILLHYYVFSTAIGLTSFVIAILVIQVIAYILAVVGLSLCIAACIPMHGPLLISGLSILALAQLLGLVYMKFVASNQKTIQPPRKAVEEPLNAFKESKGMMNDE
# [18] = molecular target: T3, Programmed cell death 1 ligand 2 (Homo sapiens) (UniProt Q9BQ51); test: Binding affinity to human Fc-tagged PDL2 at 500 nM measured after 600 sec by biolayer interferometry
# T3 sequence (whole entry): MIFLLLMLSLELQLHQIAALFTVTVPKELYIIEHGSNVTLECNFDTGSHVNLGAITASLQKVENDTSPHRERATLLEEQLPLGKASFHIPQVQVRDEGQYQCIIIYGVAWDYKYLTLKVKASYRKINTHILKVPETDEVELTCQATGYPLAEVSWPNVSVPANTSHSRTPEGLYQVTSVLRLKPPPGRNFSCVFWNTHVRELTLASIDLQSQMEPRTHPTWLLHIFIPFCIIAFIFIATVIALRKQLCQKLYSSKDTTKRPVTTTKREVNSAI
# [19] = molecular target: T1, Programmed cell death 1 ligand 1; test: Binding affinity to human Fc-tagged PDL1 at 500 nM measured after 600 sec by biolayer interferometry
# [20] = molecular target: Programmed cell death protein 1 (Homo sapiens) (UniProt Q15116); test: Binding affinity to human Fc-tagged PD1 at 500 nM measured after 600 sec by biolayer interferometry
# Programmed cell death protein 1 (Homo sapiens), sequence (Q15116 whole entry): as the sequence (Q15116 whole entry) above
smiles,measurement,setting,value
COc1cc(NCc2cccc(-c3ccccc3)c2C)c(Cl)cc1CN[C@H](CO)C(=O)O,Activity,[1],Non-Toxic
same,Activity,[2],Non-Toxic
same,Activity,[3],Non-Toxic
same,inhibition,[4],40.9%
same,inhibition,[5],inactive
same,Efficacy,[6],98.6%
same,Activity,[7],Active
same,Dissociation constant (KD),[8],5.15 10^-10M
same,association rate constant (kon),[9],1.29 10^6/M/s
same,koff,[10],6.64 10^-4/s
Cc1cc(CN[C@H](CO)C(=O)O)c(OCc2cncc(C#N)c2)cc1NCc1cccc(-c2ccc3c(c2)OCCO3)c1C,IC50,[11],44 nM
Cc1c(CN(C)c2ccc(CN[C@H](CO)C(=O)O)c(OCc3cccc(C#N)c3)c2)cccc1-c1ccccc1,IC50,[11],> 100000 nM
Cc1cc(NCc2cccc(-c3ccccc3)c2C)cc(OCc2cccc(C#N)c2)c1CN[C@H](CO)C(=O)O,IC50,[11],363 nM
N#Cc1cccc(COc2cc(NCc3cccc(-c4ccccc4)c3Br)ccc2CN[C@H](CO)C(=O)O)c1,IC50,[11],637 nM
Cc1c(CNc2cc(OCc3cncc(C#N)c3)c(CN[C@H](CO)C(=O)O)cc2Cl)cccc1-c1ccc2c(c1)OCCO2,IC50,[11],131 nM
Cc1c(CNc2cc(OCc3cncc(C#N)c3)c(CN[C@H](CO)C(=O)O)cc2Cl)cccc1-c1ccccc1,IC50,[11],26 nM
Cc1cc(CN[C@@H](CO)C(=O)O)c(OCc2cncc(C#N)c2)cc1NCc1cccc(-c2ccccc2)c1C,IC50,[11],23 nM
COc1cc(NCc2cccc(-c3ccccc3)c2C)c(C)cc1CN[C@H](CO)C(=O)O,IC50,[11],253 nM
Cc1c(CNc2ccc(CN[C@H](CO)C(=O)O)c(OCc3cncc(C#N)c3)c2)cccc1-c1ccccc1,Activity,[12],Non-Toxic
same,Activity,[1],Non-Toxic
same,Activity,[2],Non-Toxic
same,Activity,[3],Non-Toxic
same,inhibition,[4],42.5%
same,inhibition,[5],inactive
same,Efficacy,[6],95.9%
same,Activity,[7],Active
same,Dissociation constant (KD),[8],2.96 10^-10M
same,association rate constant (kon),[9],8.49 10^5/M/s
same,koff,[10],2.51 10^-4/s
Cc1cc(CN[C@H](CO)C(=O)O)c(OCc2cncc(C#N)c2)cc1NCc1cccc(-c2ccccc2)c1Br,IC50,[11],31 nM
Cc1cc(CN[C@H](CCO)C(=O)O)c(OCc2cncc(C#N)c2)cc1NCc1cccc(-c2ccccc2)c1C,IC50,[11],36 nM
Cc1cc(NCc2cccc(-c3ccccc3)c2C)cc(OCc2cncc(C#N)c2)c1CN[C@H](CO)C(=O)O,IC50,[11],436 nM
Cc1cc(CN[C@H](CO)C(=O)O)c(OCc2ccccc2)cc1NCc1cccc(-c2ccccc2)c1C,IC50,[11],2580 nM
N#Cc1cncc(COc2cc(NCc3cccc(-c4ccccc4)c3Br)ccc2CN[C@H](CO)C(=O)O)c1,IC50,[11],206 nM
Cc1c(CNc2ccc(CN[C@H](CO)C(=O)O)c(OCc3cccc(C#N)c3)c2)cccc1-c1ccccc1,inhibition,[13],inactive
same,Activity,[12],Non-Toxic
same,Activity,[1],Non-Toxic
same,Activity,[2],Non-Toxic
same,Activity,[3],Non-Toxic
same,inhibition,[5],inactive
same,Efficacy,[6],96.1%
same,Activity,[7],Active
same,Dissociation constant (KD),[8],1.81 10^-9M
same,association rate constant (kon),[9],6.51 10^5/M/s
same,Activity,[14],inactive
same,Activity,[15],inactive
same,Activity,[16],inactive
same,Activity,[17],inactive
same,Activity,[18],inactive
same,Activity,[19],Active
same,Activity,[20],inactive
same,koff,[10],1.18 10^-3/s
Cc1cc(CN2C[C@@H](O)CC2=O)c(OCc2cncc(C#N)c2)cc1NCc1cccc(-c2ccccc2)c1C,IC50,[11],1330 nM
